Test results as given in ChEMBL document CHEMBL4229410, “Facile construction of fused benzimidazole-isoquinolinones that induce cell-cycle arrest and apoptosis in colorectal cancer cells” (Bioorg Med Chem, 2018).
Activity calls are given as the source filed them. No cut-off for these calls is given here.

Legend:
[1] = system: HT-29; test: Antiproliferative activity against human HT-29 cells after 48 hrs by BrdU/DAPI staining based immunofluorescence assay; type: functional, cell-based
How it was run: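 Cells seeded at 20,000 per well after reaching 80% confluence; exposed 48 h to 0, 25, 50, 75 μM, then 10 μM BrdU for 2 h. Paraformaldehyde fixation, 2 M HCl 30 min, 10% goat serum block, anti-BrdU primary overnight at 4 °C, secondary 120 min at room temperature, DAPI 300 nM. Fluorescence microscopy; percent BrdU-positive nuclei, mean ± SD of three independent experiments.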

[2] = system: SW-620; test: Inhibition of colony formation in human SW620 cells assessed as reduction in number of colonies at 25 to 75 uM treated for 48 hrs followed by compound washout and measured after 14 hrs by crystal violet staining based assay; type: functional, cell-based
[3] = system: SW-620; test: Cell cycle arrest in human SW620 cells assessed as accumulation at G1-phase at 25 uM after 48 hrs by propidium iodide staining based flow cytometry (reference value: 40.56%); type: functional
[4] = system: HT-29; test: Cell cycle arrest in human HT-29 cells assessed as accumulation at S-phase at 50 uM after 48 hrs by propidium iodide staining based flow cytometry (reference value: 37.82%); type: functional
[5] = system: HT-29; test: Cell cycle arrest in human HT-29 cells assessed as accumulation at G2-phase at 75 uM after 48 hrs by propidium iodide staining based flow cytometry (reference value: 15.45%); type: functional
[6] = system: HT-29; test: Induction of apoptosis in human HT-29 cells assessed as necrotic cells at 50 uM after 48 hrs by Annexin-V-FITC/propidium iodide staining based flow cytometry (reference value: 1.6%); type: functional
[7] = system: SW-620; test: Effect on total AKT expression in human SW620 cells up to 75 uM after 48 hrs by Western blot analysis; type: ADME, cell-based; conditions: sw-620, 48 h
How it was run: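 HT29 or SW620 cells were treated at 0, 25, 50 and 75 μM for 48 h and lysed in RIPA with protease and phosphatase inhibitors. Protein was quantified by BCA. 50 μg lysate was run on 8–15% SDS-PAGE and transferred to PVDF. Blocking was 5% BSA/TBST for 2 h; primary antibodies were applied overnight at 4 °C, then HRP secondary 1 h at room temperature.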

[8] = target: Serine/threonine-protein kinase mTOR (Homo sapiens) (UniProt P42345); test: Inhibition of mTOR in human HT-29 cells assessed as reduction in 4EBP1 phosphorylation up to 75 uM after 48 hrs by Western blot analysis; type: cell-based
[9] = target: T1, RAC-alpha serine/threonine-protein kinase (Homo sapiens, UniProt P31749); test: Inhibition of human AKT1 expressed in bacterial expression system assessed as residual activity at 5 uM by KINOMEscan assay relative to control
[10] = target: Insulin-like growth factor 1 receptor (Homo sapiens, UniProt P08069); test: Inhibition of human IGF1R (L972 to D1294 residues) expressed in bacterial expression system assessed as residual activity at 5 uM by KINOMEscan assay relative to control
[11] = target: Inhibitor of nuclear factor kappa-B kinase subunit beta (Homo sapiens) (UniProt O14920); test: Inhibition of full length human IKKbeta (M1 to S756 residues) expressed in mammalian expression system assessed as residual activity at 5 uM by KINOMEscan assay relative to control
[12] = target: Mitogen-activated protein kinase 9 (Homo sapiens, UniProt P45984); test: Inhibition of full length human JNK2 (M1 to Q382 residues) expressed in mammalian expression system assessed as residual activity at 5 uM by KINOMEscan assay relative to control
[13] = system: Mast/stem cell growth factor receptor Kit (Homo sapiens), P10721 [V559D,T670I]; test: Inhibition of human KIT (I571 to D952 residues) V559D/T670I double mutant expressed in bacterial expression system assessed as residual activity at 5 uM by KINOMEscan assay relative to control
[14] = target: Platelet-derived growth factor receptor alpha (Homo sapiens, UniProt P16234); test: Inhibition of human PDGFRA (V575 to D1002 residues) expressed in mammalian expression system assessed as residual activity at 5 uM by KINOMEscan assay relative to control
[15] = target: Phosphatidylinositol 4,5-bisphosphate 3-kinase catalytic subunit gamma isoform (Homo sapiens, UniProt P48736); test: Inhibition of human PIK3CG (S144 to A1102 residues) expressed in mammalian expression system assessed as residual activity at 5 uM by KINOMEscan assay relative to control
[16] = target: Serine/threonine-protein kinase PLK3 (Homo sapiens, UniProt Q9H4B4); test: Inhibition of partial length human PLK3 (A42 to L334 residues) expressed in mammalian expression system assessed as residual activity at 5 uM by KINOMEscan assay relative to control
[17] = target: Testis-specific serine/threonine-protein kinase 1 (Homo sapiens) (UniProt Q9BXA7); test: Inhibition of full length human TSSK1B (M1 to Q367 residues) expressed in bacterial expression system assessed as residual activity at 5 uM by KINOMEscan assay relative to control
[18] = target: Tyrosine-protein kinase ZAP-70 (Homo sapiens) (UniProt P43403); test: Inhibition of human ZAP70 (D20 to G299 residues) expressed in mammalian expression system assessed as residual activity at 5 uM by KINOMEscan assay relative to control
[19] = target: T1, RAC-alpha serine/threonine-protein kinase; test: Binding affinity to human AKT1 expressed in bacterial expression system by KINOMEscan assay
[20] = target: Serine/threonine-protein kinase DCLK1 (Homo sapiens, UniProt O15075); test: Binding affinity to partial length human DCAMKL1 (L270 to A662 residues) expressed in mammalian expression system by KINOMEscan assay
[21] = target: Epidermal growth factor receptor (Homo sapiens, UniProt P00533); test: Binding affinity to partial length human EGFR (R669 to V1011 residues) expressed in bacterial expression system by KINOMEscan assay
[22] = target: Fibroblast growth factor receptor 3 (Homo sapiens, UniProt P22607); test: Binding affinity to partial length human FGFR3 (R442 to S771 residues) expressed in bacterial expression system by KINOMEscan assay
[23] = target: MAP kinase-activated protein kinase 2 (Homo sapiens, UniProt P49137); test: Binding affinity to human MAPKAPK2 (V48 to D345 residues) expressed in bacterial expression system by KINOMEscan assay
[24] = target: MAP/microtubule affinity-regulating kinase 3 (Homo sapiens, UniProt P27448); test: Binding affinity to full length human MARK3 (M1 to L729 residues) expressed in bacterial expression system by KINOMEscan assay
[25] = target: Hepatocyte growth factor receptor (Homo sapiens, UniProt P08581); test: Binding affinity to human MET (D1010 to S1367 residues) expressed in bacterial expression system by KINOMEscan assay
[26] = target: 3-phosphoinositide-dependent protein kinase 1 (Homo sapiens, UniProt O15530); test: Binding affinity to full length human PDPK1 (M1 to Q556 residues) expressed in bacterial expression system by KINOMEscan assay
[27] = target: Angiopoietin-1 receptor (Homo sapiens, UniProt Q02763); test: Binding affinity to human TIE2 (N804 to T1112 residues) expressed in bacterial expression system by KINOMEscan assay

T1 sequence (P31749 whole entry, the tested form may be a part): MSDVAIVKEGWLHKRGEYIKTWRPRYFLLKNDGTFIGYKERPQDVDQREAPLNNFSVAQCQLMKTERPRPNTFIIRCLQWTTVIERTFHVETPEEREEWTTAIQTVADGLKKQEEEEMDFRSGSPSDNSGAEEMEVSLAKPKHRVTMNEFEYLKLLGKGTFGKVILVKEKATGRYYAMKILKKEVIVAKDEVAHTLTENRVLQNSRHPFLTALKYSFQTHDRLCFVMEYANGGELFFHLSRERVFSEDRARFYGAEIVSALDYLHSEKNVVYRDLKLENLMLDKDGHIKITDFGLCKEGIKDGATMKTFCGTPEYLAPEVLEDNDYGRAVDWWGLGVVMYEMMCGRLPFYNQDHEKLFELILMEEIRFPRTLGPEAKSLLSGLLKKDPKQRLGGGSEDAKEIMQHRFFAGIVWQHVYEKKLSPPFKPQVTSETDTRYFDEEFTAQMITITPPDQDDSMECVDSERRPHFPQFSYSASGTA
Hepatocyte growth factor receptor, sequence (P08581 whole entry, the tested form may be a part): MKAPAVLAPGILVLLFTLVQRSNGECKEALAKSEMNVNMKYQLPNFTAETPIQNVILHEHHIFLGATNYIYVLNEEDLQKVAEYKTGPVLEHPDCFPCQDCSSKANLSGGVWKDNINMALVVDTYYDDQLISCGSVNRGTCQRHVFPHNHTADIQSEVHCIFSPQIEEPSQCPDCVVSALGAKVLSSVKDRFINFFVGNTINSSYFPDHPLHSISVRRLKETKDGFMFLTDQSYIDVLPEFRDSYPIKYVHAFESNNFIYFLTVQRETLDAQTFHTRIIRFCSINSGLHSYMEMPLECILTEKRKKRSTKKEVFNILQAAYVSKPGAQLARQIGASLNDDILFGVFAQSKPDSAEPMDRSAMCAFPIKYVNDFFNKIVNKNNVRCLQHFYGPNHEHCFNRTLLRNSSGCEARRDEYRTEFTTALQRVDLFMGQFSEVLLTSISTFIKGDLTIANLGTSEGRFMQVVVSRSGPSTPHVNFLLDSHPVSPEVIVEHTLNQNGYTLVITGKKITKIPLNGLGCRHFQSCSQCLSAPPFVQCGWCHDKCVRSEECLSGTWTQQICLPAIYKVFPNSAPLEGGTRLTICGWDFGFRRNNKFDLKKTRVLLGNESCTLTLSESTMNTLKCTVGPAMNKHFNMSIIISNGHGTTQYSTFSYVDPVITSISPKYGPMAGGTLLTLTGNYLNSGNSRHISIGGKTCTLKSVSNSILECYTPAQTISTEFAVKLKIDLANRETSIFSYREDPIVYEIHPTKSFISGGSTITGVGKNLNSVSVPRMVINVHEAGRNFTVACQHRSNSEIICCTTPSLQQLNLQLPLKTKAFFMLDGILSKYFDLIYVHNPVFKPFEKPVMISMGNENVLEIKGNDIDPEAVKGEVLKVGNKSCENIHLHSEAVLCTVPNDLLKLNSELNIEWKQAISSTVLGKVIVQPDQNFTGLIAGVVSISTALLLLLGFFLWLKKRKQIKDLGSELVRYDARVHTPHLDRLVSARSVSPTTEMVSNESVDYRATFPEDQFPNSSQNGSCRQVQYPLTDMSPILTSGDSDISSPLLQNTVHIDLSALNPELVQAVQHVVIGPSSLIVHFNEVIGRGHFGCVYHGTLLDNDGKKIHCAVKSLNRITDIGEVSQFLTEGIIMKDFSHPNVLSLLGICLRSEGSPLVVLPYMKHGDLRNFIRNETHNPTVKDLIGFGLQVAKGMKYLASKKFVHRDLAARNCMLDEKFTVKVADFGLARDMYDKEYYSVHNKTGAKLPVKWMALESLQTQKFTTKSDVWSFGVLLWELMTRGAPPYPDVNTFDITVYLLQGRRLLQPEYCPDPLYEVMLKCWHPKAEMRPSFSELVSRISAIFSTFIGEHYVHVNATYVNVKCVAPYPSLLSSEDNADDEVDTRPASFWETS
MAP/microtubule affinity-regulating kinase 3, sequence (P27448 whole entry, the tested form may be a part): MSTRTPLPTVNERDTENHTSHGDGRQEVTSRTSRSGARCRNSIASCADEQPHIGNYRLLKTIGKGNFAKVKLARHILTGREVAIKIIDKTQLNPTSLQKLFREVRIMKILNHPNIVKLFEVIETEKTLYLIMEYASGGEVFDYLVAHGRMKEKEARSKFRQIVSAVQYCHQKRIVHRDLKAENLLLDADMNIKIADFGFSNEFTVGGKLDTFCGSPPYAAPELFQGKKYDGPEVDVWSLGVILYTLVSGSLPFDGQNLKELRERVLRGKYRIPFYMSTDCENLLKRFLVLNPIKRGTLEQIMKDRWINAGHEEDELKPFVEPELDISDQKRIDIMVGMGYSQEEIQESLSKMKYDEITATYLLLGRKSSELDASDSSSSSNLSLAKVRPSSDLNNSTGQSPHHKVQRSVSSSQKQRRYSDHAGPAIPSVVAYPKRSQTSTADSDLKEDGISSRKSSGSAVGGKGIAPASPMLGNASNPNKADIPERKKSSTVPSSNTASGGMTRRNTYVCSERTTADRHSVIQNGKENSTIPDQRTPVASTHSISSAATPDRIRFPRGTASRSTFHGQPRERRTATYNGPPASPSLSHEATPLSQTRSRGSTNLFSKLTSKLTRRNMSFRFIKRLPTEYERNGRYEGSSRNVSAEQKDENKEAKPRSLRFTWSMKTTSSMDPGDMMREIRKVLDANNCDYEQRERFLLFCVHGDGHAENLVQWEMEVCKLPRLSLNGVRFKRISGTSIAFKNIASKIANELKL
Phosphatidylinositol 4,5-bisphosphate 3-kinase catalytic subunit gamma isoform, sequence (P48736 whole entry, looked up, the tested form may be a part, canonical isoform): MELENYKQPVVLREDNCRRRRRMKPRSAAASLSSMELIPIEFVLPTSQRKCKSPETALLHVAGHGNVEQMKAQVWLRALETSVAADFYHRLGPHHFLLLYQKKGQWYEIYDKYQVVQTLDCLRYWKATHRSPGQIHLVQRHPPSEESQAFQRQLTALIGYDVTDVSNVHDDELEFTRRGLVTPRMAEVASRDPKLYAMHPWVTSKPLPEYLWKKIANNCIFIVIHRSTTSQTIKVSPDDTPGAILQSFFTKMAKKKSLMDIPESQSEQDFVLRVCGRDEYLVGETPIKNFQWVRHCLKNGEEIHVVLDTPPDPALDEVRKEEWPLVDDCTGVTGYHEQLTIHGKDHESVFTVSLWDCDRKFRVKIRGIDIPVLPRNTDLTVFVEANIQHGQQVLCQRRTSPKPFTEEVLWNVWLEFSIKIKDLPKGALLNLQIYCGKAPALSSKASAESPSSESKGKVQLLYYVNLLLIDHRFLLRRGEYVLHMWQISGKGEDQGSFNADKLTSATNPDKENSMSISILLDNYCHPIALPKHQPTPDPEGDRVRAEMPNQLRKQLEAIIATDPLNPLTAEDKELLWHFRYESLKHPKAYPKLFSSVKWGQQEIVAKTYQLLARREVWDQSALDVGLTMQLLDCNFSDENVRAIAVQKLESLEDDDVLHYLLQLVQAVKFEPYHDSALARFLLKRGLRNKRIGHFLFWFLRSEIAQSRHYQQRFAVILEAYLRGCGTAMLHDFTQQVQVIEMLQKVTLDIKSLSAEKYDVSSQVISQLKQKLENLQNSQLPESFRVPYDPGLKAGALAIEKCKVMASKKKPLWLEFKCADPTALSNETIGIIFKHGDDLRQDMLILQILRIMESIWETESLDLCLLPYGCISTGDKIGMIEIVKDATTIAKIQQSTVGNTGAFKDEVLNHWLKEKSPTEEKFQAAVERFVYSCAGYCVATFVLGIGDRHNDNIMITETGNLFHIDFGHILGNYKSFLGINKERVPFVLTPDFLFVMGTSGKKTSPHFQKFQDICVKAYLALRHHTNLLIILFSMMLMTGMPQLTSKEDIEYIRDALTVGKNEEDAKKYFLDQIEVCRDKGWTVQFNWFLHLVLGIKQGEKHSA
Mitogen-activated protein kinase 9, sequence (P45984 whole entry, looked up, the tested form may be a part): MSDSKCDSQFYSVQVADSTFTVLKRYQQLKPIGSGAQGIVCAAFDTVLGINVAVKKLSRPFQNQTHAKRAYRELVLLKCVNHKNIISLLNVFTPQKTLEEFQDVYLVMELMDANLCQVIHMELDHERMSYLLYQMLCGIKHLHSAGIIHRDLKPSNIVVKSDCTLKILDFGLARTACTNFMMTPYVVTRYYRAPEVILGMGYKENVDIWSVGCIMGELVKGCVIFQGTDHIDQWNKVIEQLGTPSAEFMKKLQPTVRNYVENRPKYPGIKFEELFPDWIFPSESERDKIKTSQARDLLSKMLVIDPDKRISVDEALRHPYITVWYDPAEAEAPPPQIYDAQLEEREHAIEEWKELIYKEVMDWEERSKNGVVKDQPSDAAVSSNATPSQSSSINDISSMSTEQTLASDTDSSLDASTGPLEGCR
Fibroblast growth factor receptor 3, sequence (P22607 whole entry, the tested form may be a part): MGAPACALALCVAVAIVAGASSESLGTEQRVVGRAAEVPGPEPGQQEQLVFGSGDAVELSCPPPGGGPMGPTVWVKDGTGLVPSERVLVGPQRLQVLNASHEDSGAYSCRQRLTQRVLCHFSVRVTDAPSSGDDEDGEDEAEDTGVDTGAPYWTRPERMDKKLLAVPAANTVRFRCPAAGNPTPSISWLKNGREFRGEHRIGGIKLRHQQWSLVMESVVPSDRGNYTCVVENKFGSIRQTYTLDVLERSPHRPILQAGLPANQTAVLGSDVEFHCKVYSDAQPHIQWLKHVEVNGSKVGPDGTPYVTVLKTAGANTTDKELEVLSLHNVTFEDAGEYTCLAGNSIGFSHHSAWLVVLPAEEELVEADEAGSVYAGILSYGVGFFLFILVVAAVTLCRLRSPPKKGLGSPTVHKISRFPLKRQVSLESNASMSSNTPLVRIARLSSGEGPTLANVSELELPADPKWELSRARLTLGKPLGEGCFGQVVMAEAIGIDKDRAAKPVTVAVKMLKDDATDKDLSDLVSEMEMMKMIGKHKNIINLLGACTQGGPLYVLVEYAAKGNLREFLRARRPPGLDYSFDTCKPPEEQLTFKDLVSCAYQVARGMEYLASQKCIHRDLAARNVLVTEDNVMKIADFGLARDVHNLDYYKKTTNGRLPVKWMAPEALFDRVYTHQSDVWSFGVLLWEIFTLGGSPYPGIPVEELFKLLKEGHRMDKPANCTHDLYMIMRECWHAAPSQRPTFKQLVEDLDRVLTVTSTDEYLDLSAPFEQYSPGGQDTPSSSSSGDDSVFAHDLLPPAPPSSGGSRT

Q: Which Activity [1] does the source give for `CC(C)CN(C(=O)c1cccnc1)c1c2ccccc2c(=O)n2c1[nH]c1ccccc12` here?
A: Dose-dependent effect

Q: What about the inhibition [2] of the same compound?
A: Active

Q: What about the Activity [3] of the same compound?
A: 39.26%

Q: What about the Activity [4] of the same compound?
A: 35.86%

Q: And the Activity [5]?
A: 21.78%

Q: And the Activity [6]?
A: 4.4%

Q: What about the Activity [7] of the same compound?
A: Non-Toxic

Q: And the inhibition [8]?
A: Active

Q: And the Activity [9]?
A: 98%

Q: What about the Activity [10] of the same compound?
A: 100%

Q: What about the Activity [11] of the same compound?
A: 93%

Q: And the Activity [12]?
A: 96%

Q: What about the Activity [13] of the same compound?
A: 98%

Q: And the Activity [14]?
A: 100%

Q: What about the Activity [15] of the same compound?
A: 100%

Q: And the Activity [16]?
A: 87%

Q: What about the Activity [17] of the same compound?
A: 92%

Q: What about the Activity [18] of the same compound?
A: 89%

Q: And the Kd [19]?
A: ≥ 5 µM

Q: What about the Kd [20] of the same compound?
A: ≥ 5 µM

Q: What about the Kd [21] of the same compound?
A: ≥ 5 µM

Q: And the Kd [22]?
A: ≥ 5 µM

Q: What about the Kd [23] of the same compound?
A: ≥ 5 µM

Q: What about the Kd [24] of the same compound?
A: ≥ 5 µM

Q: And the Kd [25]?
A: ≥ 5 µM

Q: And the Kd [26]?
A: ≥ 5 µM

Q: And the Kd [27]?
A: ≥ 5 µM
